According to ChEMBL document CHEMBL1124776, “Studies on hindered phenols and analogues. 2. 1,3-Benzoxathioles having SRS-A inhibiting activity” (J Med Chem, 1990):
pIC50: −log10 of the molar value. ≈ marks a conversion by molar mass, not a printed value.

Legend:
Cavia porcellus = organism: Cavia porcellus; assay: Evaluated for inhibition of the formation and release of SRS-A in isolated guinea pig ileum; type: functional
Summary of the method: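 Guinea pig (Hartley, male) lung slices from sensitized animals were preincubated with compound for 15 min, then challenged with albumin antigen. SRS-A formed and released was bioassayed by superfusion over isolated guinea pig ileum. IC50 (μM) came from a least-squares regression of percent inhibition against dose, with 95% confidence limits by Fieller's equation.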

Rattus norvegicus = organism: Rattus norvegicus; assay: LPO-lowering activity was estimated by the IC50 value of compound in rat liver microsomal lipid peroxidation; type: functional
Summary of the method: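 Rat liver microsomes were reacted with compound plus cysteine (500 μM) and ferrous sulfate (5 μM), following the ferrous sulfate/cysteine method. Lipid peroxide was measured by the thiobarbituric acid method. IC50 (μg/mL) is the concentration giving 50% inhibition of lipid peroxide formation.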

[1] = tested on: superoxide radical (cell-free, no organism); assay: The concentration of compound required to inhibit generation of superoxide by 50 percent electrochemically
[2] = Rattus norvegicus, Liver, read-out: IC50

| Compound | pIC50 (Cavia porcellus) | IC50 (Rattus norvegicus; [2]) | Q1/2 [1] | IC50 (Rattus norvegicus) |
| --- | --- | --- | --- | --- |
| Cc1c(C)c2c(c(C)c1O)SC(C)O2 (stereo unspecified) | 5.68 | < 0.1 µg/mL | 1.6 mM |  |
| CCCCCCCCCCCCCCCCCCCC1Oc2c(C)c(C)c(O)c(C)c2S1 (stereo unspecified) |  | > 1 µg/mL | 1.8 mM |  |
| NC1=NN(c2cccc(C(F)(F)F)c2)CC1 [BW-755C] | 3.87 |  |  |  |
| CC(C)(C)c1cc(/C=C2\CCOC2=O)cc(C(C)(C)C)c1O | 3.83 |  |  |  |
| CCCCC1Oc2c(C)c(C)c(O)c(C)c2S1 (stereo unspecified) | 4.92 | < 0.1 µg/mL | 1.6 mM |  |
| Cc1cc(C(C)(C)C)c(O)c(C(C)(C)C)c1 [BUTYLATED HYDROXYTOLUENE] |  |  | 0.45 mM |  |
| Cc1c(C)c2c(c(C)c1O)SC(CCC(N)=O)O2 (stereo unspecified) | 5.51 | 0.3 µg/mL (≈ 1.12 µM) | 2.3 mM |  |
| Cc1c(C)c2c(c(C)c1O)SC(c1ccccc1)O2 (stereo unspecified) | 5.18 | < 0.1 µg/mL | 2.4 mM |  |
| CCCCCCCC1Oc2c(C)c(C)c(O)c(C)c2S1 (stereo unspecified) | < 4.47 | < 0.1 µg/mL | 1.4 mM |  |
| CCC1Oc2c(C)c(C)c(O)c(C)c2S1 (stereo unspecified) | 5.35 | < 0.1 µg/mL | 1.3 mM |  |
| CC1Oc2cc(C(C)(C)C)c(O)cc2S1 (stereo unspecified) | 4.95 | 0.1 µg/mL (≈ 0.446 µM) |  |  |
| VITAMIN E [listing 1 of 2 here] |  |  |  | > 1 µg/mL |
| CCCC1Oc2c(C)c(C)c(O)c(C)c2S1 (stereo unspecified) | 5.42 | < 0.1 µg/mL | 1.4 mM |  |
| Cc1c(C)c2c(c(C)c1O)CCC(C)(C)O2 [APC-100] |  | < 0.1 µg/mL | 2.4 mM |  |
| CCCCCCC1Oc2c(C)c(C)c(O)c(C)c2S1 (stereo unspecified) | < 4.45 | 0.1 µg/mL (≈ 0.357 µM) | 1.6 mM |  |
| Cc1c(C)c2c(c(C)c1O)CCC(C)(CO)O2 (stereo unspecified) |  | 0.3 µg/mL (≈ 1.27 µM) | 2 mM |  |
| Cc1c(C)c2c(c(C)c1O)CCC(C)(C(=O)O)O2 (stereo unspecified) [TROLOX] |  | > 1 µg/mL | 1.9 mM |  |
| Cc1c(C)c2c(c(C)c1O)SC(CCCO)O2 (stereo unspecified) | 5.82 | 0.1 µg/mL (≈ 0.393 µM) | 2.2 mM |  |
| Cc1c(C)c2c(c(C)c1O)SCO2 | 5.62 | < 0.1 µg/mL | 1.3 mM |  |
| Cc1c(C)c2c(c(C)c1O)SC(CCC(=O)O)O2 (stereo unspecified) | < 4.43 | > 1 µg/mL | 1.8 mM |  |
| Oc1ccc2c(c1)SCO2 | < 4.19 | > 1 µg/mL | 6.2 mM |  |
| VITAMIN E [listing 2 of 2 here] |  |  | 4.4 mM |  |
